In ChEMBL document CHEMBL1817606, “3-benzhydryl-4-piperidones as novel neurokinin-1 receptor antagonists and their efficient synthesis” (Bioorg Med Chem, 2011):
The source made the active and inactive calls. The calls are words filed in the database; no cut-off is given here.

Assays:
[1] = system: Cavia porcellus; test: Inhibition of capsaicin-induced plasma extravasation in trachea of po dosed guinea pig; format: functional, organism-based
[2] = system: Cavia porcellus; test: Inhibition of capsaicin-induced plasma extravasation in trachea of iv dosed guinea pig; format: functional, organism-based
[3] = molecular target: T1, Substance-P receptor (Homo sapiens, UniProt P25103); test: Displacement of [125I]BH-SP from human tachykinin NK1 receptor expressed in IM9 cells after 30 mins by scintillation counting; format: cell-based, IM-9
T1 sequence (P25103 whole entry): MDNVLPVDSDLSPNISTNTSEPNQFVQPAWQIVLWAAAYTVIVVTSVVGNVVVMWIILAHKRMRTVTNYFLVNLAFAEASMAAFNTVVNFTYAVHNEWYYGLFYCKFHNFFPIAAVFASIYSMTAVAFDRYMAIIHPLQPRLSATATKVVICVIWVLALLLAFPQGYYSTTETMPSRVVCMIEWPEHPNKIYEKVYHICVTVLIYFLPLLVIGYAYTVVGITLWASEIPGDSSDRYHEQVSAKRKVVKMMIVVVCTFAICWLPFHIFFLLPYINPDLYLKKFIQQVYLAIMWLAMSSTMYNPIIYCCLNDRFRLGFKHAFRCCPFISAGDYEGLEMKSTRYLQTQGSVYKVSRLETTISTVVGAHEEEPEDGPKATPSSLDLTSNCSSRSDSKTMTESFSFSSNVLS
Outline: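 Membranes from IM-9 cells grown 3 days, homogenized in 50 mM Tris-HCl pH 7.4 with NaCl, KCl, EDTA and protease inhibitors, spun at 40,000g for 20 min, then resuspended in a Tris buffer with 0.02% BSA and 3 mM MnCl2. Nonspecific binding was defined with 2 × 10^-6 M SP. Bound ligand was collected on GF/C filters, washed three times and counted.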

[4] = molecular target: T1, Substance-P receptor; test: Displacement of [125I]BH-SP from human tachykinin NK1 receptor expressed in IM9 cells at 10^-7 M after 30 mins by scintillation counting; format: cell-based; conditions: IM-9

SMILES | IC50 [3] [nM] | also measured
COc1ccc(OC(F)(F)F)cc1CN1CCC(=O)C(C(c2ccccc2)c2ccccc2)C1 (racemic) | – | inhibition [1]: inactive; inhibition [2]: inactive
O=C1CCN(Cc2ccccc2O)CC1C(c1ccc(F)cc1)c1ccc(F)cc1 (racemic) | 280 | –
O=C1CCN(Cc2ccccc2)CC1C(c1ccc(F)cc1)c1ccc(F)cc1 (racemic) | 97 | inhibition [4]: 81.7%
COc1ccc(OC)c(CN2CCC(=O)C(C(c3ccc(F)cc3)c3ccc(F)cc3)C2)c1 (racemic) | 3.1 | –
COc1ccc(CN2CCC(=O)C(C(c3ccc(F)cc3)c3ccc(F)cc3)C2)cc1 (racemic) | 77 | –
O=C1CCN(Cc2ccccc2C(F)(F)F)CC1C(c1ccc(F)cc1)c1ccc(F)cc1 (racemic) | 4.9 | –
O=C1CN(Cc2ccccc2)CC1C(c1ccccc1)c1ccccc1 (racemic) | – | inhibition [4]: -0.6%
O=C1CCN(Cc2ccccc2)CC1C1c2ccccc2Oc2ccccc21 (racemic) | – | inhibition [4]: 29.8%
COc1ccccc1CN1CCC(=O)C(C(c2ccc(F)cc2)c2ccc(F)cc2)C1 (racemic) | 6.6 | –
N#Cc1ccccc1CN1CCC(=O)C(C(c2ccc(F)cc2)c2ccc(F)cc2)C1 (racemic) | 6.1 | –
COc1ccc([N+](=O)[O-])cc1CN1CCC(=O)C(C(c2ccccc2)c2ccccc2)C1 (racemic) | 2.6 | –
COc1cccc(OC)c1CN1CCC(=O)C(C(c2ccc(F)cc2)c2ccc(F)cc2)C1 (racemic) | 2.3 | –
COc1cccc(CN2CCC(=O)C(C(c3ccc(F)cc3)c3ccc(F)cc3)C2)c1OC (racemic) | 55 | –
COc1ccc(CN2CCC(=O)C(C(c3ccc(F)cc3)c3ccc(F)cc3)C2)c(OC)c1 (racemic) | 9.5 | –
O=C1CCN(Cc2ccc(C(F)(F)F)cc2)CC1C(c1ccc(F)cc1)c1ccc(F)cc1 (racemic) | 220 | –
COc1ccc(NS(C)(=O)=O)cc1CN1CCC(=O)C(C(c2ccccc2)c2ccccc2)C1 (racemic) | – | inhibition [1]: inactive; inhibition [2]: inactive
O=C1CCN(Cc2ccccc2-c2ccccc2)CC1C(c1ccc(F)cc1)c1ccc(F)cc1 (racemic) | 14 | –
O=C1CCN(Cc2ccccc2)CC1=C(c1ccccc1)c1ccccc1 | – | inhibition [4]: -2%
COc1ccc(F)cc1CN1CCC(=O)C(C(c2ccc(F)cc2)c2ccc(F)cc2)C1 (racemic) | 4 | –

SMILES | IC50 [3] [nM] | also measured
COc1ccc(NC(C)=O)cc1CN1CCC(=O)C(C(c2ccccc2)c2ccccc2)C1 (racemic) | 15 | –
O=C1CCN(Cc2ccccc2)CC1C1c2ccccc2C=Cc2ccccc21 (racemic) | – | inhibition [4]: 31.1%
COc1cccc(CN2CCC(=O)C(C(c3ccc(F)cc3)c3ccc(F)cc3)C2)c1 (racemic) | 31 | –
O=C1CCN(Cc2ccccc2F)CC1C(c1ccc(F)cc1)c1ccc(F)cc1 (racemic) | 46 | –
O=C1CCN(Cc2ccccc2[N+](=O)[O-])CC1C(c1ccc(F)cc1)c1ccc(F)cc1 (racemic) | 18 | –
O=C1CCNCC1C(c1ccccc1)c1ccccc1 (racemic) | – | inhibition [4]: 17.6%
O=C1CCN(Cc2ccccc2)CC1C(c1ccc(Cl)cc1)c1ccc(Cl)cc1 (racemic) | 97 | inhibition [4]: 81.7%
O=C1CCN(CCc2ccccc2)CC1C(c1ccccc1)c1ccccc1 (racemic) | – | inhibition [4]: 54.3%
O=C1CN(Cc2ccccc2)CCC1C(c1ccccc1)c1ccccc1 (racemic) | – | inhibition [4]: 9.7%
COc1ccc(C(C)C)cc1CN1CCC(=O)C(C(c2ccccc2)c2ccccc2)C1 (racemic) | – | inhibition [1]: inactive; inhibition [2]: inactive
COc1ccc(N)cc1CN1CCC(=O)C(C(c2ccccc2)c2ccccc2)C1 (racemic) | 5.9 | –
COc1ccc(Br)cc1CN1CCC(=O)C(C(c2ccc(F)cc2)c2ccc(F)cc2)C1 (racemic) [listing 1 of 2 here] | 1.1 | –
COc1ccc(Br)cc1CN1CCC(=O)C(C(c2ccc(F)cc2)c2ccc(F)cc2)C1 (single isomer, unassigned; (+)) | 1.5 | –
COc1ccc(Br)cc1CN1CCC(=O)C(C(c2ccc(F)cc2)c2ccc(F)cc2)C1 (racemic) [listing 2 of 2 here] | – | inhibition [1]: inactive; inhibition [2]: inactive
O=C1CCN(Cc2ccccc2)CC1C(c1ccccc1)c1ccccc1 (racemic) | 97 | inhibition [4]: 81.7%
O=C1CCN(Cc2cccc(C(F)(F)F)c2)CC1C(c1ccc(F)cc1)c1ccc(F)cc1 (racemic) | 270 | –
O=C1CCN(Cc2cc(C(F)(F)F)cc(C(F)(F)F)c2)CC1C(c1ccc(F)cc1)c1ccc(F)cc1 (racemic) | – | inhibition [4]: 32.9%
COc1ccc(OC(F)(F)F)cc1CN1CCC(=O)C(C(c2ccc(F)cc2)c2ccc(F)cc2)C1 (racemic) | 0.81 | –
